Data taken from ChEMBL document CHEMBL5046221, “Identification of Pyrimidine-Based Lead Compounds for Understudied Kinases Implicated in Driving Neurodegeneration” (J Med Chem, 2022).
Active and inactive are the calls of the source. No cut-off for these calls is given here.

Experiments:
[1] = molecular target: T1, Serine/threonine-protein kinase 17A (Homo sapiens) (UniProt Q9UEE5); experiment: Inhibition of recombinant human DRAK1 using KKLNRTLSFAEPG as substrate after 40 mins in presence of [gamma-33ATP] by scintillation counting based radiometry assay
T1 sequence (whole entry): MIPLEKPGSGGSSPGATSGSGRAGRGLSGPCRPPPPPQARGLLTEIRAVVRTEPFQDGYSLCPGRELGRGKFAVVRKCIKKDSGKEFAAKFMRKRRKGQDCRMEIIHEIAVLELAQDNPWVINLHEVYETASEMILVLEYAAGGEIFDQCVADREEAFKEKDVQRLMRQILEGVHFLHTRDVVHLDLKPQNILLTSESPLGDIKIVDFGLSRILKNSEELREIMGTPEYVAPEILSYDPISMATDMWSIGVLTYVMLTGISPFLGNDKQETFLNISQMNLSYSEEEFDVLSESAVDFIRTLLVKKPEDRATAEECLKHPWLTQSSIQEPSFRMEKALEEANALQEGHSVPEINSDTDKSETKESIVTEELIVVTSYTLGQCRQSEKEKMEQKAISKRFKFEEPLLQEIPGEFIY
Summary of the method: (§1)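 Eurofins radiometric kinase assay run at ATP equal to Km for each kinase. 9-point dose–response in duplicate gives the IC50.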

[2] = molecular target: T2, Serine/threonine-protein kinase 17A (Homo sapiens, UniProt Q9UEE5); experiment: Displacement of tracer K9 from NLuc fused DRAK1 (unknown origin) expressed in HEK293 cells by NanoBRET assay; type: cell-based
T2 sequence (Q9UEE5 whole entry): T1 sequence (whole entry)

[3] = molecular target: T3, MAP/microtubule affinity-regulating kinase 3 (Homo sapiens, UniProt P27448); experiment: Displacement of tracer K9 from NLuc fused MARK3 (unknown origin) expressed in HEK293 cells by NanoBRET assay; type: cell-based
Target sequence in this assay (P27448 whole entry, the tested form may be a part): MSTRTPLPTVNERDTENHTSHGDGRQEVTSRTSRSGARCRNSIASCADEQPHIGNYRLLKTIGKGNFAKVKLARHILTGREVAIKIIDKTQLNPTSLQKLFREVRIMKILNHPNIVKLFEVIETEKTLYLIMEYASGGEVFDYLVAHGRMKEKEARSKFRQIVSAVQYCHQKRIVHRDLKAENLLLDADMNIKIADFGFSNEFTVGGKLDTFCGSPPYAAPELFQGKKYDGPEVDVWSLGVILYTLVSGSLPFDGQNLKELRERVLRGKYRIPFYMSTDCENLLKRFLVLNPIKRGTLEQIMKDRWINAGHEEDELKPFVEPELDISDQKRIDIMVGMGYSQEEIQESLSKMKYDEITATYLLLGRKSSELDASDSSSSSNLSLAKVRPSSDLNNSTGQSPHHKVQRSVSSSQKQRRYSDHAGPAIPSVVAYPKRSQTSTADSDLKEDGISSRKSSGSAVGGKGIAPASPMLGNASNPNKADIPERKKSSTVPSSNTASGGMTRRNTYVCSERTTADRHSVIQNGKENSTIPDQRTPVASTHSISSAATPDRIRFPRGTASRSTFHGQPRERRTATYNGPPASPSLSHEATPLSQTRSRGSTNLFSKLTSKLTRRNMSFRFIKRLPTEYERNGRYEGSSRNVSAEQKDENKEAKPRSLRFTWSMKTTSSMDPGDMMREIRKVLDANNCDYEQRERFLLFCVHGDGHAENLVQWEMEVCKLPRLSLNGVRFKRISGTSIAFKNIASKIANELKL

[4] = molecular target: T4, MAP/microtubule affinity-regulating kinase 4 (Homo sapiens, UniProt Q96L34); experiment: Displacement of tracer K5 from NLuc fused MARK4 (unknown origin) expressed in HEK293 cells by NanoBRET assay; type: cell-based
T4 sequence (Q96L34 whole entry): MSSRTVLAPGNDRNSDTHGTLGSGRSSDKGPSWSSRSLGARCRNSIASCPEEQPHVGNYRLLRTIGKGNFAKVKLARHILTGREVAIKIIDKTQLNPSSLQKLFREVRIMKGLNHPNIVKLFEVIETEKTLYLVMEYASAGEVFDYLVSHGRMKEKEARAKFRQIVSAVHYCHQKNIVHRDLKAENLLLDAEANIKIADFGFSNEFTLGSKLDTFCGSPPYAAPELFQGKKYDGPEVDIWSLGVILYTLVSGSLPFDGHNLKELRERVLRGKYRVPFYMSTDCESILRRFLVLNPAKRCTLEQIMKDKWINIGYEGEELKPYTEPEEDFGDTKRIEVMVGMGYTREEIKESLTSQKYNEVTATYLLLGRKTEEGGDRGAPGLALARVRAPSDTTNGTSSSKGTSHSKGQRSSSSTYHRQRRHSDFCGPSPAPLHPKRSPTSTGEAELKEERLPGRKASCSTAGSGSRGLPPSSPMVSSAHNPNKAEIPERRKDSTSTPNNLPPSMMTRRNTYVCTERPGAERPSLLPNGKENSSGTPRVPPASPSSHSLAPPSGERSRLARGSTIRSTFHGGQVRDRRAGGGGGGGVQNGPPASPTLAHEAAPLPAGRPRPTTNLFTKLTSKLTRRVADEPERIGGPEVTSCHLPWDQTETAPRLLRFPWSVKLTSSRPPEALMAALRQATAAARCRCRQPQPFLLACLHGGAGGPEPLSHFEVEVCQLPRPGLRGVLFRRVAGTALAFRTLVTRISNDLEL

[5] = molecular target: T5, Serine/threonine-protein kinase TBK1 (Homo sapiens, UniProt Q9UHD2); experiment: Displacement of tracer K5 from NLuc fused TBK1 (unknown origin) expressed in HEK293 cells by NanoBRET assay; type: cell-based
T5 sequence (Q9UHD2 whole entry): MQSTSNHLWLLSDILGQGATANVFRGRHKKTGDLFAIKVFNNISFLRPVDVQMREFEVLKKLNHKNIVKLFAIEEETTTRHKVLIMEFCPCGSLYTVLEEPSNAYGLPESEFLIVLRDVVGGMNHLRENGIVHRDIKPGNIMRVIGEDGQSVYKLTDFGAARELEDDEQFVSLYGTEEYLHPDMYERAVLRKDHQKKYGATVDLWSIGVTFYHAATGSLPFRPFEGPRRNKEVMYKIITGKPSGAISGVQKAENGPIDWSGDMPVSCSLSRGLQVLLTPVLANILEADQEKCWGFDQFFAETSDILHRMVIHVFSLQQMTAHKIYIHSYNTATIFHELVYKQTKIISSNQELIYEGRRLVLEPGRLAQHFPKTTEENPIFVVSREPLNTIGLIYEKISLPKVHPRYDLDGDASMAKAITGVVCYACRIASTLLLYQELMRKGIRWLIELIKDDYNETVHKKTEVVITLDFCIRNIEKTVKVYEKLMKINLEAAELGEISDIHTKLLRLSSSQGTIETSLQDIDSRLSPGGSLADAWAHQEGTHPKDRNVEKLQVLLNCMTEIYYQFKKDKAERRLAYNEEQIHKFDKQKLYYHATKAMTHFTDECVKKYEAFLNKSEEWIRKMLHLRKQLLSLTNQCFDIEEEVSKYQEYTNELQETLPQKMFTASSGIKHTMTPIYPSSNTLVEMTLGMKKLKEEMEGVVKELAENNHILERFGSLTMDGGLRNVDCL
Summary of the method: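 HEK293 cells grown in DMEM with 10% FBS at 37 °C, 5% CO2. NanoBRET assay run in dose–response per manufacturer's protocol with tracer K-5 at 0.5 μM. SEM calculated for assays run more than once.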

[6] = molecular target: Serine/threonine-protein kinase MARK1 (Homo sapiens) (UniProt Q9P0L2); experiment: Inhibition of recombinant human MARK1 (2 to end residues) using KKKVSRSGLYRSPSMPENLNRPR as substrate incubated for 40 mins in presence of [gamma-33ATP] by scintillation counting based radiometry assay
Sequence of Serine/threonine-protein kinase MARK1 (Homo sapiens) (Q9P0L2 whole entry, looked up): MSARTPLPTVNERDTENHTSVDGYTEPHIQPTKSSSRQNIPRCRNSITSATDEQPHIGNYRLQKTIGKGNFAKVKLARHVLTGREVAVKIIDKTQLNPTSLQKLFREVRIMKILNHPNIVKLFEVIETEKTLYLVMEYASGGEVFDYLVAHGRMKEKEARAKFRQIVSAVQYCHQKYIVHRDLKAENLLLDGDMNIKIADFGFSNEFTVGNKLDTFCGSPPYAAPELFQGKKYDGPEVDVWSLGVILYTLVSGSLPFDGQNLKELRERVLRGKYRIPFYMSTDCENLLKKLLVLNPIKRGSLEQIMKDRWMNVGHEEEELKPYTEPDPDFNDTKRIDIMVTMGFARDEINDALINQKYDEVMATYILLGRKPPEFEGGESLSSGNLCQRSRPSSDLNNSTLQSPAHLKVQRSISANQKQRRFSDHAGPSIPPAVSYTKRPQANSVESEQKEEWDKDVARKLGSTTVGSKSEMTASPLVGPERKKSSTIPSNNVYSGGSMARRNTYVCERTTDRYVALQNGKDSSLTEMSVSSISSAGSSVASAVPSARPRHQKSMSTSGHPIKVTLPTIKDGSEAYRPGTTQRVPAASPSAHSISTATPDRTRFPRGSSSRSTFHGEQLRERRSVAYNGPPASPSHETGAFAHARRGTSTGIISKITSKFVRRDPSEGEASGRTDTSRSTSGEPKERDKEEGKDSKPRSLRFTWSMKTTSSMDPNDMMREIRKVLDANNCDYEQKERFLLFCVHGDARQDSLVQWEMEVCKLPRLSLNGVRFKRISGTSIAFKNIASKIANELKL
Summary of the method: (§2)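 Eurofins radiometric enzymatic assay with ATP at Km for each kinase. IC50 was derived from a 9-point dose–response curve run in duplicate.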

[7] = molecular target: T6, Serine/threonine-protein kinase 17B (Homo sapiens) (UniProt O94768); experiment: Inhibition of recombinant human DRAK2 using KKRPQRRYSNVF as substrate after 120 mins in presence of [gamma-33ATP] by scintillation counting based radiometry assay; summary of the method: as §2
T6 sequence (whole entry): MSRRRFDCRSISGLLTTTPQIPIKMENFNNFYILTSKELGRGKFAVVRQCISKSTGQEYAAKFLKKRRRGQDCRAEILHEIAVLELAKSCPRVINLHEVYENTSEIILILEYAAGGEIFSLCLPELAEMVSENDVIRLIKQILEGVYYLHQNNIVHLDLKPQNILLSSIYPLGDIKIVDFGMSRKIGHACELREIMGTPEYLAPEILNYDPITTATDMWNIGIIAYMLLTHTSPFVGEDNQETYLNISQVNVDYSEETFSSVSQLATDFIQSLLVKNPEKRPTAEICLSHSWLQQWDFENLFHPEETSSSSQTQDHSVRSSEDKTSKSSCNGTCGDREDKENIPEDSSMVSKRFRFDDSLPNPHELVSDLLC

[8] = molecular target: AP2-associated protein kinase 1 (Homo sapiens, UniProt Q2M2I8); experiment: Inhibition of human AAK1 using peptide as substrate incubated for 120 mins in presence of [gamma-33ATP] by scintillation counting based radiometry assay; summary of the method: as §1
Sequence of AP2-associated protein kinase 1 (Q2M2I8 whole entry, looked up): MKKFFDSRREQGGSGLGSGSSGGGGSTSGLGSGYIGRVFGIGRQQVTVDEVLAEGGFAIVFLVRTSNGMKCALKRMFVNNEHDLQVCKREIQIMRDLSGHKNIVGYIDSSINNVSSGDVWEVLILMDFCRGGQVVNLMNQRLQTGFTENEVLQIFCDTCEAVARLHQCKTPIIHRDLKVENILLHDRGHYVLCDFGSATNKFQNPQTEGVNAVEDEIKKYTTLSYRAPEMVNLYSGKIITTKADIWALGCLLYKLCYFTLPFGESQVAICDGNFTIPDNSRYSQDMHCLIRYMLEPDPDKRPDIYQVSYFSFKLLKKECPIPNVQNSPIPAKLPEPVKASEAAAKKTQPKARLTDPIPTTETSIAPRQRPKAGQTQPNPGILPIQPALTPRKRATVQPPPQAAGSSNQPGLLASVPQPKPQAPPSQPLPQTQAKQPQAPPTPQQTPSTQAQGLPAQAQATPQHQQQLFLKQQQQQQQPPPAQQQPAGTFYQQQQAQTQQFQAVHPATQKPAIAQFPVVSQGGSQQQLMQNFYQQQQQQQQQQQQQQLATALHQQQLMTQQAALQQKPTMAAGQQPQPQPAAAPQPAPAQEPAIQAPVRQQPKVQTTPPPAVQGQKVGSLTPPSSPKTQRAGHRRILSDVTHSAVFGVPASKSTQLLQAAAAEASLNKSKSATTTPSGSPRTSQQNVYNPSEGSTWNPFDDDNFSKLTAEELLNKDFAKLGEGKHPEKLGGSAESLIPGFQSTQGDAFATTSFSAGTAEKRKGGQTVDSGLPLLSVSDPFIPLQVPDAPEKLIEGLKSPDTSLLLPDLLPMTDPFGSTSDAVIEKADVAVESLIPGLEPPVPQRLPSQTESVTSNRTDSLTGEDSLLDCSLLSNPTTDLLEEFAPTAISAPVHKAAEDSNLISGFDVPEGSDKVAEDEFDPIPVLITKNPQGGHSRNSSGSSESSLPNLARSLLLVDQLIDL

[9] = Kinetic solubility of compound in PBS at pH 7.4 incubated for 24 hrs by chemiluminscent nitrogen detection method; type: physicochemical; conditions: buffer, pH 7.4, 24 h
Summary of the method: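 Filtrates were quantified by total chemiluminescent nitrogen determination against a calibration curve, with correction for background nitrogen from DMSO and medium.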

[10] = Effective permeability in PBS at 7.4 incubated for 5 hrs by PAMPA analysis; type: ADME; conditions: pH 7.4, 5 h
Summary of the method: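 PAMPA: DMSO stocks were diluted in PBS pH 7.4 and placed in the donor compartment, with PBS pH 7.4 in the acceptor, for 5 h. Both compartments were quantified by CLND against a calibration curve, with background nitrogen correction. Effective permeability was calculated from donor and acceptor concentrations using measured rather than assumed solubility.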

[11] = molecular target: T3, MAP/microtubule affinity-regulating kinase 3; experiment: Inhibition of recombinant full length human MARK3 using KKKVSRSGLYRSP as substrate incubated for 40 mins in presence of [gamma-33ATP] by scintillation counting based radiometry assay; summary of the method: as §2
Target sequence in this assay (P27448 whole entry, looked up, the tested form may be a part): as the sequence (P27448 whole entry, the tested form may be a part) above

[12] = molecular target: T7, MAP/microtubule affinity-regulating kinase 4 (Homo sapiens) (UniProt Q96L34); experiment: Inhibition of recombinant full length human MARK4 using KKKVSRSGLYRSPSMPENLNRPR as substrate incubated for 40 mins in presence of [gamma-33ATP] by scintillation counting based radiometry assay; summary of the method: as §2
T7 sequence (whole entry): T4 sequence (Q96L34 whole entry)

[13] = molecular target: Mitogen-activated protein kinase kinase kinase 9 (Homo sapiens) (UniProt P80192); experiment: Inhibition of recombinant human MLK1 (134 to 414 residues) using casein as substrate incubated for 40 mins in presence of [gamma-33ATP by scintillation counting based radiometry assay; summary of the method: as §2
Sequence of Mitogen-activated protein kinase kinase kinase 9 (Homo sapiens) (P80192 whole entry, looked up, the tested form may be a part): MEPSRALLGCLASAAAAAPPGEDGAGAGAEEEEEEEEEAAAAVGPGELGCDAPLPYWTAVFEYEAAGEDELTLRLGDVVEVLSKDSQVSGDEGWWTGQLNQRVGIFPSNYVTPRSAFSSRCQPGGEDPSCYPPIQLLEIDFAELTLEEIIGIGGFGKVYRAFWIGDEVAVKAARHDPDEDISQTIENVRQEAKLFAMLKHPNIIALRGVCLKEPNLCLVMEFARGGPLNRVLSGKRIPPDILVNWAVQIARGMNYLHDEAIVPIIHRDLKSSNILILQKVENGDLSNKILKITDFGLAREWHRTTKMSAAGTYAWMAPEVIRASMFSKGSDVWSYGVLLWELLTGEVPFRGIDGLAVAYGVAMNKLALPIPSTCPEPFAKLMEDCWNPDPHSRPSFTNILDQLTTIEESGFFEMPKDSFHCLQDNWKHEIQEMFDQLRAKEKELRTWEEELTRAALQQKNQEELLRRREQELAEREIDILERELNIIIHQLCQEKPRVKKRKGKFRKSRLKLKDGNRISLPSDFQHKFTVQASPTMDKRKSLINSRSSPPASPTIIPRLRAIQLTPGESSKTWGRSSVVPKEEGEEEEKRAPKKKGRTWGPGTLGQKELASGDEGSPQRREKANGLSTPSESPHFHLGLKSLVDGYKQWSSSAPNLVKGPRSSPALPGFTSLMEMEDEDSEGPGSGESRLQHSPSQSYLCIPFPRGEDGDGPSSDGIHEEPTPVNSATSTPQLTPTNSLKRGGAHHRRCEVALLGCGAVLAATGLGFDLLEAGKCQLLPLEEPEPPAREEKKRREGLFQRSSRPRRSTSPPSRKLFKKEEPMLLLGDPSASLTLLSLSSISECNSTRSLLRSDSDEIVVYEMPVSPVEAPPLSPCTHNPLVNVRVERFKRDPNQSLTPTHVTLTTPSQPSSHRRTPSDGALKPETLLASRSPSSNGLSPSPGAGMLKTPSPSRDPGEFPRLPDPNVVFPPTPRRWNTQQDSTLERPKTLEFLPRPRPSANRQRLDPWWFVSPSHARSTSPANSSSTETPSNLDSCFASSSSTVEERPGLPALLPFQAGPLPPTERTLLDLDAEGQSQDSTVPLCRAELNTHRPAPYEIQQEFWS

[14] = molecular target: NUAK family SNF1-like kinase 1 (Homo sapiens) (UniProt O60285); experiment: Inhibition of recombinant human ARK5 (2 to end residues) using KKKVSRSGLYRSPSMPENLNRPR as substrate incubated for 40 mins in presence of [gamma-33ATP] by scintillation counting based radiometry assay; summary of the method: as §2
Sequence of NUAK family SNF1-like kinase 1 (Homo sapiens) (O60285 whole entry): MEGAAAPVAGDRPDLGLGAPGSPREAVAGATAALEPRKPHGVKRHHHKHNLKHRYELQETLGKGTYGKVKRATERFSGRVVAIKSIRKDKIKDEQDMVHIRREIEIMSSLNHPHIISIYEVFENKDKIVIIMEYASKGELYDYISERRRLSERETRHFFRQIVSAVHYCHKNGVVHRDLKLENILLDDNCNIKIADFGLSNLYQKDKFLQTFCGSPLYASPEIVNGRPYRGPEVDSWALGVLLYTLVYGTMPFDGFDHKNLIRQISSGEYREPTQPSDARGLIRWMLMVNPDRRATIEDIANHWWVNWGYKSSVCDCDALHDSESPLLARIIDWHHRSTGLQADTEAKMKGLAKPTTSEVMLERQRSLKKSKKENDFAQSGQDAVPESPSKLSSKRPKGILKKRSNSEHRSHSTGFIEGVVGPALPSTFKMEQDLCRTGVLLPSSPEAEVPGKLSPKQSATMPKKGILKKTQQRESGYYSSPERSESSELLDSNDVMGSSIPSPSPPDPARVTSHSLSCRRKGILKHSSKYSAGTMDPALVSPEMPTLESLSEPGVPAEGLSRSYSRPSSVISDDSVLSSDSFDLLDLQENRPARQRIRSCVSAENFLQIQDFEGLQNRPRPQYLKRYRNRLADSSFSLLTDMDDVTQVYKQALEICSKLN

Row | Structure (SMILES) | inhibition [1] | IC50 [2] [µM] | IC50 [3] [µM] | IC50 [4] [µM] | IC50 [5] [µM] | inhibition [6] | inhibition [7] | inhibition [8] | Kinetic solubility [9] [µM] | Peff [10] | inhibition [11] | inhibition [12] | inhibition [13] | inhibition [14] | Kinetic_solubility [9] [µM]
1 | Cc1nn(CC(F)(F)F)cc1Nc1ncc(Br)c(NCCCNC(=O)C2CCC2)n1 | Active | 0.126 | > 10 | 3.54 | 0.321 | Active | Active | Active | 40.3 | 3.73 10^-6 cm/s |  |  |  |  | 
2 | c1cc(CN2CCOCC2)cc(Nc2ncc(C3CC3)c(NCCc3c[nH]cn3)n2)c1 |  | 3.62 | 4.01 | 0.808 | > 10 | Active |  |  |  | 5.61 10^-7 cm/s | Active | Active | Active | Active | 173.6
